The values below come from ChEMBL document CHEMBL4266038, “Total Synthesis of Xanthoangelol B and Its Various Fragments: Toward Inhibition of Virulence Factor Production of Staphylococcus aureus” (J Med Chem, 2018).

Experiment [1] concerns Staphylococcus aureus subsp. aureus USA300. As to the kind of experiment: Inhibition of methicillin-resistant Staphylococcus aureus USA300 SaeRS Tn551 deletion mutant assessed as reduction in alpha-hemolysin mediated hemolysis of human erythrocytes at 15 uM after 8 hrs by ELISA relative to control. In short, it runs like this:
(§1)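 Overnight cultures of wild-type USA300 or the saeS mutant were diluted 1:100 in TSB and grown to OD600 = 1. Cells at 5x10^5/ml were grown with compound for 8 h at 37 °C, 250 rpm. Supernatants were mixed 1:1 with 5% DPBS-washed human RBC for 30 min, then centrifuged, and hemolysis was read at OD540. Experiments were run in triplicate.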
(In an ELISA, binding on a coated surface is turned into a signal by an enzyme label.)

Experiment [2] shares this test system. Kind of experiment: Inhibition of methicillin-resistant Staphylococcus aureus USA300 SaeRS assessed as reduction in alpha-hemolysin mediated hemolysis of human erythrocytes at 4 uM after 8 hrs by ELISA. In short, it runs like this: as §1
The test system is the same in experiment [3]. As to the kind of experiment: Inhibition of methicillin-resistant Staphylococcus aureus USA300 SaeRS assessed as reduction in alpha-hemolysin mediated hemolysis of human erythrocytes at 8 uM after 8 hrs by ELISA. In short, it runs like this:
as §1

The test system is the same in experiment [4]. As to the kind of experiment: Inhibition of methicillin-resistant Staphylococcus aureus USA300 SaeRS Tn551 deletion mutant assessed as reduction in alpha-hemolysin mediated hemolysis of human erythrocytes at 8 uM after 8 hrs by ELISA relative to control. A digest of the protocol: as §1

Activity calls are given as the source filed them. The calls are words filed in the database; no cut-off is given here.

The term inhibition denotes how much of the control response was suppressed. For `C=C(C)C(O)CC/C(C)=C/Cc1c(O)ccc(C(=O)CC(O)c2ccc(O)cc2)c1O` (stereo unspecified), the inhibition in experiment [1] came out at 87.4%. The inhibition entry in experiment [2] and in experiment [3] was “Active” each time.

`C=C(C)C(O)CC/C(C)=C/Cc1c(O)ccc(C(=O)/C=C/c2ccc(O)cc2)c1O` (stereo unspecified) [XANTHOANGELOL B]: the inhibition entry in experiment [2] and in experiment [3] was “Active” throughout. Moreover, the inhibition in experiment [4] was determined as 86.9%.
